Assay type in all cases: functional
Experiment [1] concerns Klebsiella aerogenes. Description: Inhibitory activity against ATCC 13048 strain(Enterobacter aerogenes) in the presence of ciprofloxacin fluoroquinolone at 16 ug/mL. In short, it runs like this:
(§1)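 Checkerboard microtitration MIC with fluoroquinolone plus test compound against E. aerogenes ATCC 13048 or its p9 derivative carrying plasmid-borne E. coli marA. Bacteria were grown in Luria-Bertani or Mueller-Hinton broth at 37 °C, with 15 µg/mL tetracycline for p9. Wells were inoculated at 10^5 cells/mL and growth was scored visually after 18 h at 37 °C. Values are means of two independent experiments.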

The subject of experiment [2] is Klebsiella aerogenes. Kind of experiment: Inhibitory activity against p9- (derivative of ATCC )13048 strain(Enterobacter aerogenes) in the presence of ciprofloxacin and fluoroquinolone at 16 ug/mL. In short, it runs like this:
as §1

The test system of experiment [3] is Klebsiella aerogenes. Kind of experiment: Inhibitory activity against p9- (derivative of ATCC )13048 strain(Enterobacter aerogenes) in the presence of Norfloxacin and fluoroquinolone at 16 ug/mL. In short, it runs like this: as §1
Experiment [4] deals with Klebsiella aerogenes. Description: Inhibitory activity against ATCC 13048 strain(Enterobacter aerogenes) in the presence of Norfloxacin and fluoroquinolone at 16 ug/mL. The essentials: as §1
The subject of experiment [5] is Klebsiella aerogenes. Description: Inhibitory activity against p9- (derivative of ATCC )13048 strain(Enterobacter aerogenes) in the presence of Norfloxacin and luoroquinolone at 16 ug/mL. In short, it runs like this:
as §1

Experiment [6] deals with Klebsiella aerogenes. Kind of experiment: Inhibitory activity against Enterobacter aerogenes-3 strain in the presence of Norfloxacin and fluoroquinolone at 128 ug/mL. In short, it runs like this:
(§2)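 Compound ranged 8–128 µg/mL, combined with norfloxacin at 16–128 µg/mL or ciprofloxacin at 4–64 µg/mL (final). Cells were grown in LB or MH broth at 37 °C and wells inoculated at 10^5 cells/mL. After 18 h at 37 °C growth was read visually. Values are means of two independent experiments.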

Experiment [7] deals with Klebsiella aerogenes. Description: Inhibitory activity against Enterobacter aerogenes-3 istrainn the presence of ciprofloxacin and fluoroquinolone at 128 ug/mL. The essentials: as §2
Experiment [8] concerns Klebsiella aerogenes. Kind of experiment: Inhibitory activity against ATCC 13048 strain(Enterobacter aerogenes) in the presence of Norfloxacin and fluoroquinolone at a concentration of 16 ug/mL. In short, it runs like this:
as §1

The test system of experiment [9] is Klebsiella aerogenes. Description: Inhibitory activity against Enterobacter aerogenes-3 strain in the presence of Norfloxacin and fluoroquinolone at 64 ug/mL. The essentials: as §2
The test system of experiment [10] is Klebsiella aerogenes. Kind of experiment: Inhibitory activity against Enterobacter aerogenes-3 istrainn the presence of ciprofloxacin and fluoroquinolone at 64 ug/mL. In short, it runs like this: as §2
For experiment [11], the system named is Klebsiella aerogenes. Description: Inhibitory activity against ATCC 13048 strain(Enterobacter aerogenes) in the presence of ciprofloxacin fluoroquinolone at 32 ug/mL. In short, it runs like this: as §1
Experiment [12] has as its system Klebsiella aerogenes. Kind of experiment: Inhibitory activity against ATCC 13048 strain(Enterobacter aerogenes) in the presence of Norfloxacin and fluoroquinolone at 32 ug/mL. The essentials:
as §1

In general, MIC refers to the lowest concentration found to suppress growth.

As for `CCN(CC)CCSc1cc(C)nc2c(C)c3nc(C)cc(SCCN(CC)CC)c3cc12`, the MIC worked out at 0.025 mg/L in [1], 0.5 mg/L in [2], 1 mg/L in [3] and 0.05 mg/L in [4].

In the case of `Cc1cc(OCCN(C(C)C)C(C)C)c2cc3c(OCCN(C(C)C)C(C)C)cc(C)nc3c(C)c2n1`, the MIC in experiment [1] is 0.05 mg/L; in [2] it was 0.5 mg/L; in experiment [4], 0.05 mg/L; in experiment [5] it was 2 mg/L.

Take `Cc1cc(OCCN2CCCCC2)c2cc3c(OCCN4CCCCC4)cc(C)nc3c(C)c2n1`: the MIC in experiment [1] was 0.025 mg/L; in experiment [2] it was 0.25 mg/L; in experiment [3], 1 mg/L; in experiment [4], 0.1 mg/L; in experiment [6], 128 mg/L; in experiment [7] it was 32 mg/L.

With `Cc1cc(OCCCN(C)C)c2cc3c(OCCCN(C)C)cc(C)nc3c(C)c2n1`, the MIC is 0.025 mg/L in experiment [1]; 0.05 mg/L in [2]; 1 mg/L in [3]; 0.05 mg/L in experiment [4]; 128 mg/L in experiment [6]; 32 mg/L in [7].

In the case of `Cc1cc(OCCN(C)C)c2cc3c(OCCN(C)C)cc(C)nc3c(C)c2n1`, the MIC stood at 0.025 mg/L in [1], 0.25 mg/L in experiment [2], 0.1 mg/L in experiment [8] and 1 mg/L in experiment [3].

With `Cc1cc(OCCN2CCOCC2)c2cc3c(OCCN4CCOCC4)cc(C)nc3c(C)c2n1`, the MIC in experiment [1] worked out at 0.025 mg/L; in [2], 0.5 mg/L; in experiment [3], 2 mg/L; in experiment [4] it was 0.05 mg/L.

`Cc1cc(SCCN(C)C)c2cc3c(SCCN(C)C)cc(C)nc3c(C)c2n1`: the MIC turned out to be 0.025 mg/L in [1]; 64 mg/L in experiment [9]; 8 mg/L in experiment [10]; 0.25 mg/L in experiment [2]; 0.1 mg/L in experiment [11]; 0.25 mg/L in experiment [3]. The MIC in experiment [4] was determined as 0.05 mg/L; in experiment [12], 0.25 mg/L; in [6], 16 mg/L; in experiment [7], 4 mg/L.

As to `Cc1cc(SCCn2cccc2)c2cc3c(SCCn4cccc4)cc(C)nc3c(C)c2n1`, the MIC in experiment [1] came to 0.025 mg/L; in experiment [2], 0.1 mg/L; in experiment [3] it was 0.5 mg/L; in experiment [4], 0.025 mg/L.

Take `Cc1cc(SCCN2CCCCC2)c2cc3c(SCCN4CCCCC4)cc(C)nc3c(C)c2n1`: the MIC in experiment [1] was determined as 0.025 mg/L; in [2], 0.5 mg/L; in [3] it was 2 mg/L; in experiment [4] it was 0.05 mg/L.

In the case of `O=C(O)c1cn(C2CC2)c2cc(N3CCNCC3)c(F)cc2c1=O` [CIPROFLOXACIN], the MIC in experiment [1] is 0.5 mg/L; in experiment [3] it was 32 mg/L; in [4], 0.025 mg/L.

Regarding `CCn1cc(C(=O)O)c(=O)c2cc(F)c(N3CCNCC3)cc21` [NORFLOXACIN], the figures for the MIC in experiment [3] and in [4] were 128 mg/L and 0.05 mg/L, respectively.

Values taken from ChEMBL document CHEMBL1134275, “New pyridoquinoline derivatives as potential inhibitors of the fluoroquinolone efflux pump in resistant Enterobacter aerogenes strains” (2001).
